Each structure is given as a SMILES string. Bounds are passed on as bounds.

Test [1] deals with LNCaP. The experiment in a line: Potency index, ratio of silibinin IC50 to compound IC50 for antiproliferative activity against human LNCAP cells. Type of test: functional. The method in brief: (§1)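 Ratio of silibinin IC50 to derivative IC50. Both come from the 3-day WST-1 assay run in parallel (5 doses, absorbance at 430 nm, IC50 from linear fit, at least triplicates).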
The nature of test [2]: Antiproliferative activity against human DU145 cells assessed as reduction in cell viability after 3 days by WST-1 cell proliferation assay. Type of test: functional, cell-based. The conditions noted are these: DU-145, 72 h. The method, boiled down: (§2)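 Cells from ATCC; PC-3 and LNCaP grown in RPMI-1640, DU145 in EMEM, each with 10% FBS and 1% penicillin/streptomycin, 37 °C, 5% CO2. 3,200 cells per well, treated at 5 concentrations for 3 days with 0.25% DMSO as vehicle control. WST-1 reagent added, 3 h at 37 °C, absorbance read at 430 nm. IC50 from linear fit of at least five doses, mean of at least triplicates.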
A general note: Tetrazolium assays rely on reduction of a dye to a coloured formazan, in cell work by metabolically active cells.

The subject of test [3] is LNCaP. The experiment in a line: Antiproliferative activity against human LNCAP cells assessed as reduction in cell viability after 3 days by WST-1 cell proliferation assay. Type of test: functional, cell-based. The note with it: 72 h. The method, boiled down:
as §2

Test [4] in a line: Potency index, ratio of silibinin IC50 to compound IC50 for antiproliferative activity against human DU145 cells. Type of test: functional, DU-145. The method in brief:
as §1

Test [5] can be described thus: Potency index, ratio of silibinin IC50 to compound IC50 for antiproliferative activity against human PC3 cells. Type of test: functional, PC-3. The method in brief:
as §1

A short description of test [6]: Antiproliferative activity against human PC3 cells assessed as reduction in cell viability after 3 days by WST-1 cell proliferation assay. Type of test: functional, cell-based. The note with it: PC-3, 72 h. The method, boiled down: as §2

Take `CCCCCCOc1cc(O)c2c(=O)c(O)c(-c3ccc4c(c3)OC(c3ccc(O)c(OC)c3)C(CO)O4)oc2c1` (centres undefined): the results for the “Ratio IC50” value (with LNCaP [1]; in test [4]; in test [5]) were 11, 11 and 10, respectively. In addition, the concentration for half-maximal inhibition (IC50) (in general, the midpoint of a concentration-inhibition curve) came to 8.84 µM in test [2], 4.01 µM with LNCaP [3] and 6.94 µM in test [6].
`CCCOc1cc(O)c2c(c1)O[C@H](c1ccc3c(c1)OC(c1ccc(O)c(OC)c1)C(CO)O3)[C@@H](O)C2=O` (some centres undefined): the results for the “Ratio IC50” value (with LNCaP [1]; in test [4]; in test [5]) were 9, 3 and 4, respectively. In addition, the half-maximal inhibitory concentration (IC50) in test [2] stood at 30.3 µM; with LNCaP [3], 4.66 µM; in test [6], 18.5 µM.
In the case of `CCCCCCOc1cc(O)c2c(=O)c(OCCCCCC)c(-c3ccc4c(c3)OC(c3ccc(O)c(OC)c3)C(CO)O4)oc2c1` (centres undefined), the “Ratio IC50” value (in the test with LNCaP [1]; in test [4]; in test [5]) was under 1 in each case. For the same molecule, the IC50 (in test [2]; with LNCaP [3]; in test [6]) was over 100 µM each time.
Turning to `CCCOc1cc(O)c2c(=O)c(OCCC)c(-c3ccc4c(c3)OC(c3ccc(O)c(OC)c3)C(CO)O4)oc2c1` (centres undefined), the “Ratio IC50” value amounted to 4 with LNCaP [1], 5 in test [4] and 5 in test [5]. For the same molecule, the values for the 50% inhibitory concentration (IC50) (in test [2]; in the test with LNCaP [3]; in test [6]) were 20.6 µM, 11 µM and 17.4 µM, respectively.
Take `COc1cc(C2Oc3cc([C@H]4Oc5cc(O)cc(O)c5C(=O)[C@@H]4O)ccc3OC2CO)ccc1O` (some centres undefined) [SILIBININ]: the IC50 in test [2] worked out at 93.3 µM; in the test on LNCaP [3], 43 µM; in test [6] it was 72.7 µM.
As for `CCCCOc1cc(O)c2c(c1)O[C@H](c1ccc3c(c1)OC(c1ccc(O)c(OC)c1)C(CO)O3)[C@@H](O)C2=O` (some centres undefined), the “Ratio IC50” value in the test with LNCaP [1] is given as 17; in test [4] it was 8; in test [5], 14. Besides, the results for the half-inhibitory concentration (IC50) (in test [2]; in the test with LNCaP [3]; in test [6]) were 12 µM, 2.51 µM and 5.38 µM, respectively.
Turning to `CCOc1cc(O)c2c(c1)O[C@H](c1ccc3c(c1)OC(c1ccc(O)c(OC)c1)C(CO)O3)[C@@H](O)C2=O` (some centres undefined), the “Ratio IC50” value with LNCaP [1] is 123; in test [4], 3; in test [5], 5. Besides, the IC50 in test [2] is 27.7 µM; in the test with LNCaP [3], 0.35 µM; in test [6], 16.1 µM.
As for `COc1cc(O)c2c(=O)c(O)c(-c3ccc4c(c3)OC(c3ccc(O)c(OC)c3)C(CO)O4)oc2c1` (centres undefined), the “Ratio IC50” value with LNCaP [1] is 16; in test [4] it was 12; in test [5], 30. Moreover, the IC50 in test [2] was determined as 7.92 µM; with LNCaP [3] it was 2.76 µM; in test [6], 2.39 µM.
On to `COc1cc(C2Oc3cc(-c4oc5cc(OCc6ccccc6)cc(O)c5c(=O)c4O)ccc3OC2CO)ccc1O` (centres undefined), for which the “Ratio IC50” value with LNCaP [1] was 12; in test [4], 10; in test [5], 9. The values for the concentration for half-maximal inhibition (IC50) (in test [2]; with LNCaP [3]; in test [6]) were 8.97 µM, 3.71 µM and 7.98 µM, respectively.
`CCCCCCCOc1cc(O)c2c(=O)c(O)c(-c3ccc4c(c3)OC(c3ccc(O)c(OC)c3)C(CO)O4)oc2c1` (centres undefined): the “Ratio IC50” value in the test with LNCaP [1] amounted to 9; in test [4], 12; in test [5], 10. For the same molecule, the IC50 in test [2] came out at 7.49 µM; with LNCaP [3], 4.81 µM; in test [6] it was 7.09 µM.
In the case of `COc1cc(C2Oc3cc([C@H]4Oc5cc(OCc6ccccc6)cc(O)c5C(=O)[C@@H]4O)ccc3OC2CO)ccc1O` (some centres undefined), the “Ratio IC50” value in the test with LNCaP [1] is given as 21; in test [4], 11; in test [5], 14. Moreover, the IC50 in test [2] came out at 8.77 µM; in the test with LNCaP [3], 2.04 µM; in test [6] it was 5.29 µM.
For `CCCCCCCOc1cc(O)c2c(c1)O[C@H](c1ccc3c(c1)OC(c1ccc(O)c(OC)c1)C(CO)O3)[C@@H](O)C2=O` (some centres undefined), the “Ratio IC50” value in the test with LNCaP [1] amounted to 9; in test [4], 5; in test [5], 7. In addition, the IC50 in test [2] is 17.4 µM; in the test with LNCaP [3], 4.57 µM; in test [6], 10.9 µM.

The values are drawn from ChEMBL document CHEMBL3763115, “Silibinin derivatives as anti-prostate cancer agents: Synthesis and cell-based evaluations” (Eur J Med Chem, 2016).
